Experimental data taken from ChEMBL document CHEMBL1138232, “Optimization of naphthalimide-imidazoacridone with potent antitumor activity leading to clinical candidate (HKH40A, RTA 502)” (J Med Chem, 2007).

What was measured:
[1] = system: A498; assay: Antitumor activity against human A498 cells after 48 hrs; format: functional; settings: A498, 48 h
Outline: (§1)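 Tested in the NCI 60 human tumour cell line screen, with continuous drug exposure for 48 h. Values include LC50 derived from the screen.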

[2] = system: Hs-578T; assay: Antitumor activity against human HS578T cells after 48 hrs; format: functional; outline: as §1
[3] = system: SN12C; assay: Antitumor activity against human SN12C cells after 48 hrs; format: functional; outline: as §1
[4] = system: HT-29; assay: Antitumor activity against HT29 cells expressing mutated p53; format: functional, cell-based; settings: Homo sapiens
Outline: (§2)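 Compounds tested as tri(methanesulfonate) salts, soluble in water and dilute buffers. Human tumour cells carrying wild-type or mutated p53 were exposed for 5 days, and viability was read by MTT assay. GI50, TGI and LC50 were calculated from the MTT data. Values are means ± SD of at least three independent experiments, with coefficients of variation of 10–20%.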

[5] = system: CAKI-1; assay: Antitumor activity against human CAKI-1 cells after 48 hrs; format: functional; settings: CAKI-1, 48 h; outline: as §1
[6] = system: HCT-116; assay: Inhibition of tumor growth in HCT116 cells xenografted in nu/nu mouse; format: functional, Homo sapiens
Outline: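 HCT116 xenografts in mice; compound given i.v. on a Q3Dx4 schedule, starting when tumours reached 62 mm3. Tumour growth inhibition measured.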

[7] = system: RKO; assay: Antitumor activity against human RKO cells expressing wild type p53; format: functional; settings: read-out: LC50 (the source's name); outline: as §2
[8] = read-out: Log LC50 (the source's name) (converted)

Compound: COc1ccc2c(c1)c(=O)c1c(NCCCN3CCN(CCCN4C(=O)c5cccc6cc([N+](=O)[O-])cc(c56)C4=O)CC3)ccc3ncn2c31.CS(=O)(=O)O
- GI50 [1]: 6.61 nM
- CC50 [1, 8]: > 1000 nM
- TGI ([1]; read-out: Log TGI (converted)): 331 nM
- GI50 [2]: 14.8 nM
- CC50 [2, 8]: > 1000 nM
- TGI ([2]; read-out: Log TGI (converted)): > 1000 nM
- GI50 [3]: 2.51 nM
- CC50 [3, 8]: > 1000 nM
- TGI ([3]; read-out: Log TGI (converted)): > 1000 nM
- IC50 [4]: 80 nM
- GI50 [5]: 3.02 nM
- CC50 [5, 8]: > 1000 nM
- TGI ([5]; read-out: Log TGI (converted)): 40.7 nM
- TGI [6]: 59%
- CC50 [7]: 25 nM
